High-throughput results (PubChem)
GSTO1 inh – blocks human GSTO1 in RBBP9 counter-screen. P78417. recombinant GSTO1, activity-based probe fluorescence polarization. inhibition, % at 5.96 µM. 300,000 compounds, 1.1% hits. AID 1974;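 active = inhibition above the campaign mean inhibition plus 3 SD, cut at about 35% in these data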
Target sequence (P78417 whole entry, looked up): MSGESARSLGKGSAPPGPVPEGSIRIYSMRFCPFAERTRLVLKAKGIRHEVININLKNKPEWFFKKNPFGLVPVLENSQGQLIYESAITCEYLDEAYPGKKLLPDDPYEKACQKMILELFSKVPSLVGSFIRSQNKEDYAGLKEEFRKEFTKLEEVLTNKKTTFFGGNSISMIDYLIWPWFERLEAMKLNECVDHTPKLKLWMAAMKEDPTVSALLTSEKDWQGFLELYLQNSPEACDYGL
Apaf1 inhib – human Apaf-1 inhibition | 330,000 compounds, 0.71% hits | AID 489030 | O14727 | inhibition, % at 20 µM | reconstituted apoptosome caspase-3 activity, DEVD-Rh110 fluorescence; active = inhibition of at least 40% at 20 µM
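Assay system – apoptosome proteins · Medium – Hepes buffer, pH 7.5 · Also added – cytochrome c with DEVD-Rh110 · Timing – 30 min compound preincubation, 50 min activation, room temperature · Detection – Rh110 fluorescence, excitation 480 nm, emission 540 nm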
PRMT1 inh – blocks human protein arginine methyltransferase 1. Q99873. inhibition, % at 2.79 µM. 370,000 compounds, 1.3% hits. recombinant PRMT1, activity-based probe fluorescence polarization. AID 652257;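 active = inhibition above about 21% made by adding two undisclosed values, limit read from the data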
PAD4 FP inh – PAD4 (human) enzyme inhibition | recombinant PAD4, RCA probe fluorescence polarization | Q9UM07 | 330,000 compounds, 0.41% hits | AID 485272 | inhibition, % at 6.36 µM;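 active = percent inhibition above a cutoff equal to the mean of all tested compounds plus 3 SD, cut at about 15% in these data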
TDP2 absorb – blocks human TDP2 phosphodiesterase activity. recombinant TDP2, T5PNP hydrolysis, p-nitrophenol absorbance 415 nm. 370,000 compounds, 0.34% hits. O95551. inhibition, % at 12.8 µM;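 active = inhibition above the mean of all tested compounds plus 3 SD, set per campaign, cut at about 25% in these data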
Target sequence (O95551 whole entry, looked up): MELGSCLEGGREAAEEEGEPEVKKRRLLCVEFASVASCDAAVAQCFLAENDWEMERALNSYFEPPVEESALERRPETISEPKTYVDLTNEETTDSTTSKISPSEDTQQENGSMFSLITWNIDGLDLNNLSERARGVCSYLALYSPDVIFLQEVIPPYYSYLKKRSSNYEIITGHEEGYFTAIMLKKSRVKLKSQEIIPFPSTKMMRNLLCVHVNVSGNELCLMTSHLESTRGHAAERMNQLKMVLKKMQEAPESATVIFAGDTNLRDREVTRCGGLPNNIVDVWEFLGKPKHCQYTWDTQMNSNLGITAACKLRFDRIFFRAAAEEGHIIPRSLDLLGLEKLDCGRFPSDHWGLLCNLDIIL
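System: recombinant human TDP2 / Amount: 120 nM TDP2 per well / Also added: 5 mM T5PNP chromogenic substrate / Doses: 12.8 µM single point, 1% DMSO / Incubation: 2 h at 37 °C / Detection: p-Nitrophenol epi absorbance / Evaluation: % inhibition relative to enzyme-containing and enzyme-free wells / Repeats: singlicate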
A number is an active result; 0 = inactive; - = not tested or not shown. Only some compounds are listed: those with a hit (about 2.6% of all), similar ones and a draw of the others.

SMILES | GSTO1 inh | Apaf1 inhib | PRMT1 inh | PAD4 FP inh | TDP2 absorb
CC(=O)Nc1ccc(SC[C@H](CC(C)C)N2CCN(CC(C)C)CCC2=O)cc1 | 0 | 0 | 23 | 0 | 0
CC1(Oc2ccc3ccccc3c2)CCN(Cc2cccn2-c2nccs2)C1 (stereo unspecified) | - | - | 0 | - | 0
CC1CCN(C(=O)N[C@@H](Cc2ccccc2)C(=O)O)CC1 | 0 | 0 | 0 | 0 | 0
COc1ccc(OC)c(C2CC(=O)N3CN(c4cccc(Cl)c4)CSC3=C2C#N)c1 (stereo unspecified) | 0 | 81 | 0 | 0 | 0
CCCCCCCCCCCCCCCC[n+]1cccc2ccccc21 | 0 | 91 | 0 | 0 | 0
COc1ccc(NC(=O)c2cc([N+](=O)[O-])ccc2NC(=O)CNCc2ccccn2)c(OC)c1 | 0 | 0 | 25 | 0 | 0
CCCCOc1ccc(C(=O)n2ccc3ccc(-c4ccc5ccn(Cc6ccc(OC)cc6)c5c4)cc32)cc1 | - | - | 0 | - | 0
CCOC(=O)N1CCN(C(=O)C2CCN(C(=O)c3ccccc3C)CC2)CC1 | - | - | 91.0 | - | 0
CCC(=O)OC1(C)C(=O)C=C2C=C(C3CC3)OC=C2C1=O (stereo unspecified) | 0 | 0 | 23 | 0 | 0
CCOc1cccc2sc(N(CCCN(C)C)C(=O)c3ccc(S(=O)(=O)N(CC)Cc4ccccc4)cc3)nc12 | 0 | 67 | 0 | 0 | 0
CCOc1ccc(/C=N/O)cc1 | 0 | 0 | 0 | 0 | 0
COCCN(C(=O)COC(=O)C(C)(C)Oc1ccc(Cl)cc1)c1c(N)n(Cc2ccccc2)c(=O)[nH]c1=O | - | - | 0 | - | 0
N#C/C(=C(\O)Cc1ccccc1)c1nc2ccccc2[nH]1 | 0 | 0 | 0 | 0 | 0
O=C(Nc1ccc(C(O)(C(F)(F)F)C(F)(F)F)cc1)c1ccc(Cl)cc1 | - | - | 0 | - | 0
Nc1ccc(N2CCCCCC2)cc1 | 78 | 93 | - | 43 | -
O=C(c1ccc(-c2ccccc2Cl)o1)N1CCC1 | - | 0 | 0 | - | 0
CCCN(CCC)C(=O)c1ccc2c(c1)N(Cc1ccccc1)C(=O)CS2=O (stereo unspecified) | 0 | 0 | 23.9 | 0 | 0
O=C(N[C@@H](Cc1cccnc1)C(=O)N1CCC[C@H]1C(=O)NCCc1ccccc1Cl)c1ccc(Cl)cc1Cl | - | - | 0 | - | 0
Oc1ccc(O)cc1 | 56 | - | - | 0 | -
CC(C)C(C)(C#N)NC(=O)CSc1nc2scc(-c3ccco3)c2c(=O)n1-c1ccccc1 (stereo unspecified) | 0 | 0 | 22.1 | 0 | 0
COCCN1C(=S)N[C@@H](c2cccc(F)c2)C(C(=O)OC)=C1C | 0 | 57.4 | - | 0 | -
COc1ccc(O)c(N)c1 | - | 76.2 | - | - | -
CCc1ccc(N2C(=O)C[C@@](C#N)(C(=O)OC)[C@H]2c2ccccc2)cc1 | - | - | 0 | - | 0
O=C(/C=C\c1ccc(-c2ccccc2)o1)c1ccccc1 | 0 | 0 | 26 | 0 | 0
O=C(CSC1=NCCS1)Nc1ccccc1F | 0 | 0 | 22.3 | 0 | 0
SMILES | GSTO1 inh | Apaf1 inhib | PRMT1 inh | PAD4 FP inh | TDP2 absorb
Cc1ccccc1/C=N/N1C(=O)CSC1=S | 0 | 0 | 0 | 0 | 0
CCNC(=O)C[C@@H]1C=C[C@@H](NS(=O)(=O)c2ccc(F)cc2)[C@@H](CO)O1 | - | - | 0 | - | 0
NC(=O)Cn1c(=O)n(Cc2ccco2)c(=O)c2c3c(sc21)CCCCC3 | 0 | 0 | 21 | 0 | 0
CCOC(=O)CCC(=O)Nc1cc(S(=O)(=O)N2CCOCC2)ccc1N1CCCCC1 | - | 0 | 0 | 0 | 0
Nc1[nH]c(C(=O)c2ccccc2)c(-c2ccc(Cl)c(F)c2)c1C(=O)c1c[nH]c2ccccc12 | - | - | 0 | - | 0
N#CCn1c(CCl)nc2ccccc2c1=O | 48.2 | 0 | 0 | 0 | 0
CCn1c(=S)sc2c(=O)n(CC(=O)NC(C)CCc3ccccc3)c(C)nc21 (stereo unspecified) | 35 | 0 | 0 | 0 | 0
Cc1cccc(NC(=O)C2CCN(C(=O)[C@@H]3Cc4ccccc4CN3)CC2)c1 | 0 | 0 | 0 | 0 | 0
COc1ccc(/C=C2\CCCc3c2nc2ccccc2c3C(=O)O)cc1OC | 0 | 0 | - | 0 | -
O=C(CCCCCNC(=O)c1ccccc1)N=Nc1c(O)[nH]c2c(Br)cc(Br)cc12 | 56.8 | 0 | - | 0 | -
CC1(C)N=C(SCC(=O)Nc2ccc(Cl)cc2)C(c2ccccc2)=N1 | 0 | 0 | 0 | 0 | 0
CC1=CC2=C(OC1N(C)C)c1cccc3cccc(c13)C2=O (stereo unspecified) | 0 | 0 | - | 17.9 | -
COc1ccc(CN2CC(=O)N3[C@H]4c5cc(C)ccc5OC[C@@H]4[C@H](c4ccccc4)[C@]3(C)C2=O)cc1 | - | 0 | 22.1 | 0 | 0
O=C(OCn1ncc(Br)c(Br)c1=O)c1c(F)cccc1F | 0 | - | - | 22 | -
CCN1CCN(Cc2ccc(OC)c(OCc3ccccc3)c2)CC1 | 0 | 0 | 0 | 0 | 0
CCOC(=O)C1=C(COC(=O)/C=C/c2ccc(C)o2)NC(=O)NC1C (stereo unspecified) | - | 0 | 23 | 0 | 0
Cc1ccc(N2C(=O)C3C4C=CC(C4)C3C2=O)cc1C (stereo unspecified) | 0 | 0 | 0 | 0 | 0
CC(=O)Cn1ncc(Br)c(Br)c1=O | - | - | 0 | - | 0
C#CCOCCOCCOCCNc1nc(N2CCN(C(=O)CCCCCCCCCCNC(=O)[C@@H](CCSC)n3cc(CCO)nn3)CC2)nc(N2CCN(C(=O)CCCCCCCCCCNC(=O)[C@H](CCCN=C(N)N)n3cc(C[C@@H](C)CC)nn3)CC2)n1 | 0 | 62.0 | - | 0 | -
c1ccc(-c2c[nH]c3cccc(C4CCCCC4)c23)cc1 | - | - | 0 | - | 0
CC1(OC(=O)c2cnc3ccccc3n2)C(=O)C=C2C=C(C3CC3)OC=C2C1=O (stereo unspecified) | 43 | 0 | - | 38 | -
COc1cccc(CNc2ccc(N3CCCCC3)cc2)c1OC | 0 | 0 | 0 | 0 | 0
O=c1[nH][nH]c(-c2ccccc2O)c1C(C[N+](=O)[O-])c1cccc(Cl)c1 (stereo unspecified) | 36 | 0 | 0 | 0 | 0
c1ccc2c(c1)-c1nc3ccccc3cc1C2N1CCOCC1 (stereo unspecified) | - | - | 0 | - | 0
NC1=NC[C@@H](Cc2ccc(O)cc2)N1CCc1cc(C(F)(F)F)cc(C(F)(F)F)c1 | 0 | 0 | 0 | 0 | 0
COc1cc(Cl)c(S(=O)(=O)NCCCn2ccnc2)cc1Cl | 0 | 0 | 0 | 0 | 0
CC(=O)C1=C(c2ccccc2)NC(=O)NC1c1ccc(O)c(O)c1 (stereo unspecified) | 37 | 0 | 0 | 0 | 0
COc1cc(NC(=S)N2CCN(CCO)CC2)c(OC)cc1Cl | 0 | 0 | 0 | 0 | 0
Cn1c(=O)c(=O)n(C)c2cc(S(=O)(=O)N3CCN(CCO)CC3)ccc21 | - | - | 0 | - | 0
C/C(=N\NC(=O)CSCc1ccccc1Cl)c1cc(O)ccc1O | 40 | 0 | 0 | 0 | 0
